Experimental data from ChEMBL document CHEMBL5058577, “EUbOPEN Chemogenomics Library 2 (Multiplex)” (2022).

System: HEK-293T
Experiment: Multiplex assay against HEK293T
Format: toxicity, cell-based
Details: human
Procedure, shortened: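 Imaging took place on a CQ1 microscope at 37°C and 5% CO2 once compound had been added to live cells stained at seeding with Hoechst33342, BioTracker Green Microtubule Cytoskeleton Dye, MitoTracker Red and Annexin V Alexa Fluor 680. CellPathfinder machine-learning gating classed cells as Hoechst high-intensity objects or normal cells, classed normal cells as having healthy, pyknosed or fragmented nuclei, and classed pyknosed cells as mitotic or apoptotic. Tubulin, mitochondrial-mass and membrane-permeability phenotypes are per cents of the healthy-nucleus cells.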

[1] = 12 h, 1 µM, compound concentration 1 uM, replicate 1
[2] = 12 h, 1 µM, compound concentration 1 uM, replicate 2
[3] = 12 h, 10 µM, compound concentration 10 uM, replicate 1
[4] = 12 h, 10 µM, compound concentration 10 uM, replicate 2
[5] = 24 h, 1 µM, compound concentration 1 uM, replicate 1
[6] = 24 h, 1 µM, compound concentration 1 uM, replicate 2
[7] = 24 h, 10 µM, compound concentration 10 uM, replicate 1
[8] = 24 h, 10 µM, compound concentration 10 uM, replicate 2
[9] = 48 h, 1 µM, compound concentration 1 uM, replicate 1
[10] = 48 h, 1 µM, compound concentration 1 uM, replicate 2
[11] = 48 h, 10 µM, compound concentration 10 uM, replicate 1
[12] = 48 h, 10 µM, compound concentration 10 uM, replicate 2

## CC(C)C[C@H](CO)Nc1nc(S[C@@H](C)c2ccccc2)nc2nc(N)sc12 [AZD-8797]
[1]
  Population Apoptotic (%): 39%
  Population Fragmented Nuclei (%): 2%
  Population Healthy Nuclei (%): 81%
  Population Hoechst High Intensity Objects (%): 4%
  Population Membrane Permeable-Phenotype (%): 0%
  Population Mitochondria Different-Phenotype (%): 44%
  Population Mitotic Cells (%): 60%
  Population Normal (%): 95%
  Population Pyknosed Nuclei (%): 15%
  Population Tubulin-Different-Phenotype (%): 27%
  Total Cell Count: 326
[2]
  Population Apoptotic (%): 46%
  Population Fragmented Nuclei (%): 8%
  Population Healthy Nuclei (%): 72%
  Population Hoechst High Intensity Objects (%): 7%
  Population Mitochondria Different-Phenotype (%): 57%
  Population Mitotic Cells (%): 53%
  Population Normal (%): 92%
  Population Pyknosed Nuclei (%): 18%
  Population Tubulin-Different-Phenotype (%): 22%
  Total Cell Count: 356
[3]
  Population Apoptotic (%): 65%
  Population Fragmented Nuclei (%): 9%
  Population Healthy Nuclei (%): 71%
  Population Hoechst High Intensity Objects (%): 10%
  Population Membrane Permeable-Phenotype (%): 0%
  Population Mitochondria Different-Phenotype (%): 70%
  Population Mitotic Cells (%): 34%
  Population Normal (%): 89%
  Population Pyknosed Nuclei (%): 18%
  Population Tubulin-Different-Phenotype (%): 56%
  Total Cell Count: 279
[4]
  Population Apoptotic (%): 67%
  Population Fragmented Nuclei (%): 6%
  Population Healthy Nuclei (%): 75%
  Population Mitochondria Different-Phenotype (%): 75%
  Population Mitotic Cells (%): 32%
  Population Tubulin-Different-Phenotype (%): 39%
  Total Cell Count: 345
[5]
  Population Apoptotic (%): 37%
  Population Fragmented Nuclei (%): 7%
  Population Healthy Nuclei (%): 76%
  Population Hoechst High Intensity Objects (%): 3%
  Population Membrane Permeable-Phenotype (%): 0%
  Population Mitochondria Different-Phenotype (%): 25%
  Population Mitotic Cells (%): 62%
  Population Normal (%): 97%
  Population Pyknosed Nuclei (%): 15%
  Population Tubulin-Different-Phenotype (%): 16%
  Total Cell Count: 400
[6]
  Population Apoptotic (%): 45%
  Population Healthy Nuclei (%): 81%
  Population Hoechst High Intensity Objects (%): 5%
  Population Mitochondria Different-Phenotype (%): 42%
  Population Mitotic Cells (%): 54%
  Population Normal (%): 94%
  Population Pyknosed Nuclei (%): 11%
  Population Tubulin-Different-Phenotype (%): 14%
  Total Cell Count: 421
[7]
  Population Apoptotic (%): 54%
  Population Fragmented Nuclei (%): 8%
  Population Healthy Nuclei (%): 73%
  Population Hoechst High Intensity Objects (%): 9%
  Population Membrane Permeable-Phenotype (%): 0%
  Population Mitochondria Different-Phenotype (%): 64%
  Population Mitotic Cells (%): 45%
  Population Normal (%): 90%
  Population Pyknosed Nuclei (%): 17%
  Population Tubulin-Different-Phenotype (%): 39%
  Total Cell Count: 346
[8]
  Population Apoptotic (%): 51%
  Population Fragmented Nuclei (%): 9%
  Population Healthy Nuclei (%): 77%
  Population Hoechst High Intensity Objects (%): 8%
  Population Mitochondria Different-Phenotype (%): 71%
  Population Mitotic Cells (%): 48%
  Population Normal (%): 91%
  Population Pyknosed Nuclei (%): 12%
  Population Tubulin-Different-Phenotype (%): 36%
  Total Cell Count: 393
[9]
  Population Apoptotic (%): 43%
  Population Fragmented Nuclei (%): 15%
  Population Healthy Nuclei (%): 78%
  Population Hoechst High Intensity Objects (%): 1%
  Population Membrane Permeable-Phenotype (%): 0%
  Population Mitochondria Different-Phenotype (%): 16%
  Population Mitotic Cells (%): 56%
  Population Normal (%): 98%
  Population Pyknosed Nuclei (%): 6%
  Population Tubulin-Different-Phenotype (%): 10%
  Total Cell Count: 663
[10]
  Population Apoptotic (%): 24%
  Population Fragmented Nuclei (%): 12%
  Population Healthy Nuclei (%): 79%
  Population Hoechst High Intensity Objects (%): 3%
  Population Membrane Permeable-Phenotype (%): 1%
  Population Mitochondria Different-Phenotype (%): 24%
  Population Mitotic Cells (%): 75%
  Population Normal (%): 96%
  Population Pyknosed Nuclei (%): 8%
  Population Tubulin-Different-Phenotype (%): 13%
  Total Cell Count: 681
[11]
  Population Apoptotic (%): 60%
  Population Fragmented Nuclei (%): 16%
  Population Healthy Nuclei (%): 72%
  Population Hoechst High Intensity Objects (%): 7%
  Population Membrane Permeable-Phenotype (%): 0%
  Population Mitochondria Different-Phenotype (%): 57%
  Population Mitotic Cells (%): 39%
  Population Normal (%): 92%
  Population Pyknosed Nuclei (%): 11%
  Population Tubulin-Different-Phenotype (%): 28%
  Total Cell Count: 416
[12]
  Population Apoptotic (%): 52%
  Population Fragmented Nuclei (%): 15%
  Population Healthy Nuclei (%): 75%
  Population Hoechst High Intensity Objects (%): 6%
  Population Mitochondria Different-Phenotype (%): 52%
  Population Mitotic Cells (%): 47%
  Population Normal (%): 93%
  Population Pyknosed Nuclei (%): 8%
  Population Tubulin-Different-Phenotype (%): 21%
  Total Cell Count: 530
